Experimental data published in ChEMBL document CHEMBL1143425, “Paradoxical growth effect of caspofungin observed on biofilms and planktonic cells of five different Candida species” (2007).
In brackets after ≈: the same amount, converted by molar mass. Activity calls are given as the source filed them.

Legend:
Candida orthopsilosis [1] = experiment: Antimicrobial activity against Candida orthopsilosis BR-A35 grown as biofilm assessed as concentration producing paradoxical growth after 48 hrs by XTT reduction assay; type: functional
Procedure, shortened: (§1)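 Sabouraud-grown cells were shaken overnight (18 h, 120 rpm, 35°C) in RPMI 1640 with MOPS at pH 7.0, then washed and set at ~1 × 10^7 cells/ml. Attachment lasted 1.5 h at 37°C, and growth ran 24 h before challenge. Caspofungin was added in RPMI at 2–1,024 μg/ml (10 doublings) for 48 h at 35°C with shaking. XTT-menadione was read at 490 nm after 1 h at 35°C in the dark, with blank wells subtracted. MIC was taken as 50% reduction versus drug-free wells, and PG as >50% of control above MIC. Assays were run in duplicate.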

Candida metapsilosis [2] = experiment: Antimicrobial activity against Candida metapsilosis BR-A40 grown as planktonic cell assessed as paradoxical growth after 48 hrs by XTT reduction assay; type: functional, organism-based
Procedure, shortened: (§2)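 Planktonic cells were tested by CLSI M27-A2 broth microdilution with caspofungin in water, incubated 48 h. XTT-menadione was added to each well, plates were held 1 h at 35°C in the dark and centrifuged, and supernatant absorbance was read at 490 nm. MIC was defined as 50% decrease in metabolic activity versus drug-free control. PG was defined as ≥20% of control activity at concentrations above MIC.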

Candida parapsilosis [3] = experiment: Effect on morphology in Candida parapsilosis grown as planktonic cells assessed as rounding and clumping at 16 ug/ml after 48 hrs; type: functional, organism-based
Procedure, shortened: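 Clinical isolates were tested by CLSI M27-A2 broth microdilution with caspofungin dissolved in sterile water. After 48 h incubation, cells were taken from drug-containing and drug-free control wells. They were examined by light microscopy at ×400 for hyphae or pseudohyphae, rounding or clumping, and enlarged globose cells.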

Candida tropicalis [4] = experiment: Antimicrobial activity against Candida tropicalis BR-A20 grown as biofilm assessed as concentration producing paradoxical growth after 48 hrs by XTT reduction assay; type: functional
Procedure, shortened: (§3)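 Clinical isolates were grown overnight (18 h, 35°C, 120 rpm) in RPMI 1640 with MOPS, pH 7.0, then washed and set to ~1 × 10^7 cells/ml. Cells attached for 1.5 h at 37°C, 75 rpm, then biofilms grew 24 h. Caspofungin was given as doubling dilutions of 2–1,024 μg/ml for 48 h at 35°C, 75 rpm. Read-out was XTT-menadione in PBS, 1 h at 35°C in the dark, A490, cell-free blank subtracted. MIC was a 50% drop in activity versus drug-free; PG was >50% of control above MIC. Run in duplicate.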

Candida orthopsilosis [5] = experiment: Antimicrobial activity against Candida orthopsilosis BR-A39 grown as biofilm assessed as concentration producing paradoxical growth after 48 hrs by XTT reduction assay; type: functional; procedure, shortened: as §1
Candida tropicalis [6] = experiment: Antimicrobial activity against Candida tropicalis BR-A20 grown as planktonic cell after 48 hrs by XTT reduction assay; type: functional
Procedure, shortened: (§4)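 Planktonic broth microdilution followed CLSI M27-A2, with caspofungin dissolved in water. After 48 h, XTT-menadione was added to each well and plates were incubated 1 h at 35°C in the dark. Cells were pelleted by centrifugation and the supernatant was read at 490 nm. MIC was the lowest concentration giving a 50% drop in metabolic activity versus the drug-free control. PG was ≥20% of drug-free activity above the MIC.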

Candida parapsilosis [7] = experiment: Antimicrobial activity against Candida parapsilosis BR-A30 grown as planktonic cell assessed as paradoxical growth after 48 hrs by XTT reduction assay; type: functional, organism-based; procedure, shortened: as §4
Candida parapsilosis [8] = experiment: Antimicrobial activity against Candida parapsilosis BR-A25 grown as biofilm assessed as concentration producing paradoxical growth after 48 hrs by XTT reduction assay; type: functional; procedure, shortened: as §3
Candida metapsilosis [9] = experiment: Antimicrobial activity against Candida metapsilosis BR-A42 grown as planktonic cell after 48 hrs by XTT reduction assay; type: functional; conditions: Lodderomyces metapsilosis; procedure, shortened: as §2
Candida tropicalis [10] = experiment: Antimicrobial activity against Candida tropicalis BR-A14 grown as biofilm assessed as paradoxical growth after 48 hrs by XTT reduction assay; type: functional, organism-based; procedure, shortened: as §3
Candida orthopsilosis [11] = experiment: Effect on morphology in Candida orthopsilosis grown as planktonic cells assessed as inhibition of hyphae and pseudohyphae at 64 ug/ml after 48 hrs; type: functional, organism-based
Procedure, shortened: (§5)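 Cells were taken from caspofungin-containing and drug-free wells of the planktonic broth microdilution test after 48 h. They were examined by light microscopy at ×400.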

Candida albicans [12] = experiment: Effect on morphology in Candida albicans grown as biofilm assessed as inhibition of hyphae and pseudohyphae at 32 ug/ml after 48 hrs; type: functional, organism-based
Procedure, shortened: (§6)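 Biofilms formed in RPMI 1640 wells were exposed to caspofungin for 48 h and compared with drug-free control wells. Wells were examined in the plate under an inverted light microscope at ×200 and photographed.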

Candida orthopsilosis [13] = experiment: Antimicrobial activity against Candida orthopsilosis BR-A36 grown as biofilm after 48 hrs by XTT reduction assay; type: functional; conditions: Lodderomyces orthopsilosis
Procedure, shortened: (§7)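 Isolates were grown on Sabouraud agar (30°C, 24 h), then overnight in RPMI 1640 with MOPS, pH 7.0, at 35°C with shaking. Cells were washed and set to ~1 × 10^7 cells/ml, attached 1.5 h at 37°C, and grown 24 h. Biofilms were then exposed to caspofungin in 10 twofold dilutions (2–1,024 μg/ml) for 48 h at 35°C with shaking. Read-out was XTT-menadione, 1 h, 35°C, dark, A490, cell-free blank subtracted. MIC was the 50% drop in activity versus drug-free control. Tested in duplicate.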

Candida orthopsilosis [14] = experiment: Antimicrobial activity against Candida orthopsilosis BR-A37 grown as planktonic cell after 48 hrs by XTT reduction assay; type: functional; conditions: Lodderomyces orthopsilosis
Procedure, shortened: (§8)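 Planktonic broth microdilution followed CLSI M27-A2, with caspofungin dissolved in water. After 48 h, XTT-menadione was added to the wells and plates were kept 1 h at 35°C in the dark. Plates were then centrifuged and supernatant A490 was read. MIC was the lowest concentration giving a 50% decrease in metabolic activity versus drug-free control. Paradoxical growth was defined as ≥20% of control activity above the MIC.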

Candida orthopsilosis [15] = experiment: Antimicrobial activity against Candida orthopsilosis BR-A39 grown as planktonic cell assessed as paradoxical growth after 48 hrs by XTT reduction assay; type: functional, organism-based; procedure, shortened: as §2
Candida tropicalis [16] = experiment: Antimicrobial activity against Candida tropicalis BR-A18 grown as biofilm assessed as paradoxical growth after 48 hrs by XTT reduction assay; type: functional, organism-based; procedure, shortened: as §3
Candida albicans [17] = experiment: Antimicrobial activity against Candida albicans BR-A7 grown as planktonic cell after 48 hrs by XTT reduction assay; type: functional; procedure, shortened: as §8
Candida tropicalis [18] = experiment: Antimicrobial activity against Candida tropicalis BR-A20 grown as planktonic cell assessed as paradoxical growth after 48 hrs by XTT reduction assay; type: functional, organism-based; procedure, shortened: as §4
Candida orthopsilosis [19] = experiment: Antimicrobial activity against Candida orthopsilosis BR-A32 grown as biofilm assessed as concentration producing paradoxical growth after 48 hrs by XTT reduction assay; type: functional; procedure, shortened: as §1
Candida metapsilosis [20] = experiment: Effect on morphology in Candida metapsilosis grown as biofilm assessed as rounding and clumping at 16 ug/ml after 48 hrs; type: functional, organism-based; procedure, shortened: as §6
Candida albicans [21] = experiment: Effect on morphology in Candida albicans grown as biofilm assessed as rounding and clumping at 32 ug/ml after 48 hrs; type: functional, organism-based; procedure, shortened: as §6
Candida orthopsilosis [22] = experiment: Antimicrobial activity against Candida orthopsilosis BR-A37 grown as biofilm after 48 hrs by XTT reduction assay; type: functional; conditions: Lodderomyces orthopsilosis; procedure, shortened: as §7
Candida orthopsilosis [23] = experiment: Effect on morphology in Candida orthopsilosis grown as planktonic cells assessed as rounding and clumping at 64 ug/ml after 48 hrs; type: functional, organism-based; procedure, shortened: as §5
Candida orthopsilosis [24] = experiment: Antimicrobial activity against Candida orthopsilosis BR-A38 grown as planktonic cell assessed as concentration producing paradoxical growth after 48 hrs by XTT reduction assay; type: functional; procedure, shortened: as §2

SMILES: CC[C@H](C)C[C@H](C)CCCCCCCCC(=O)N[C@H]1C[C@@H](O)[C@@H](NCCN)NC(=O)[C@@H]2[C@@H](O)CCN2C(=O)[C@H]([C@H](O)CCN)NC(=O)[C@H]([C@H](O)[C@@H](O)c2ccc(O)cc2)NC(=O)[C@@H]2C[C@@H](O)CN2C(=O)[C@H]([C@@H](C)O)NC1=O [CASPOFUNGIN]
- Activity (Candida orthopsilosis [1]): 16 µg/mL
- Activity (Candida metapsilosis [2]): inactive
- Activity (Candida parapsilosis [3]): Active
- Activity (Candida tropicalis [4]): 8 µg/mL
- Activity (Candida orthopsilosis [5]): 32 µg/mL
- MIC (Candida tropicalis [6]): 0.5 µg/mL (≈ 0.457 µM)
- Activity (Candida parapsilosis [7]): inactive
- Activity (Candida parapsilosis [8]): 16 µg/mL
- MIC (Candida metapsilosis [9]): 1 µg/mL (≈ 0.915 µM)
- Activity (Candida tropicalis [10]): Active
- Activity (Candida orthopsilosis [11]): Active
- Activity (Candida albicans [12]): Active
- MIC (Candida orthopsilosis [13]): 2 µg/mL (≈ 1.83 µM)
- MIC (Candida orthopsilosis [14]): 2 µg/mL (≈ 1.83 µM)
- Activity (Candida orthopsilosis [15]): inactive
- Activity (Candida tropicalis [16]): Active
- MIC (Candida albicans [17]): 0.5 µg/mL (≈ 0.457 µM)
- Activity (Candida tropicalis [18]): Active
- Activity (Candida orthopsilosis [19]): 32 µg/mL
- Activity (Candida metapsilosis [20]): Active
- Activity (Candida albicans [21]): Active
- MIC (Candida orthopsilosis [22]): 2 µg/mL (≈ 1.83 µM)
- Activity (Candida orthopsilosis [23]): Active
- Activity (Candida orthopsilosis [24]): 16 µg/mL
